Assay results reported in ChEMBL document CHEMBL1221379, “Identification and hit-to-lead optimization of a novel class of CB1 antagonists” (Bioorg Med Chem Lett, 2010).
In brackets after ≈: the same amount, converted by molar mass.

Legend:
[1] = Metabolic stability in human liver microsome assessed as compound remaining after 0.5 hrs; format: ADME; conditions: liver microsomes, read-out: Stability
Outline: (§1)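 Human or mouse liver microsomes (300 nM cytochrome P450) in phosphate buffer pH 7.4 with 1 µM test compound and 1 mM NADPH. Incubated 30 min at 37 °C, stopped with acetonitrile, centrifuged, and analysed by LC/MS. Result given as % compound remaining at 0.5 h.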

[2] = Metabolic stability in mouse liver microsome assessed as compound remaining after 0.5 hrs; format: ADME; conditions: liver microsomes, read-out: Stability; outline: as §1
Cannabinoid receptor 1 = Cannabinoid receptor 1 (Homo sapiens, UniProt P21554); experiment: Antagonist activity at human cannabinoid CB1 receptor expressed in CHO cells by luciferase reporter gene assay
Sequence of Cannabinoid receptor 1 (P21554 whole entry): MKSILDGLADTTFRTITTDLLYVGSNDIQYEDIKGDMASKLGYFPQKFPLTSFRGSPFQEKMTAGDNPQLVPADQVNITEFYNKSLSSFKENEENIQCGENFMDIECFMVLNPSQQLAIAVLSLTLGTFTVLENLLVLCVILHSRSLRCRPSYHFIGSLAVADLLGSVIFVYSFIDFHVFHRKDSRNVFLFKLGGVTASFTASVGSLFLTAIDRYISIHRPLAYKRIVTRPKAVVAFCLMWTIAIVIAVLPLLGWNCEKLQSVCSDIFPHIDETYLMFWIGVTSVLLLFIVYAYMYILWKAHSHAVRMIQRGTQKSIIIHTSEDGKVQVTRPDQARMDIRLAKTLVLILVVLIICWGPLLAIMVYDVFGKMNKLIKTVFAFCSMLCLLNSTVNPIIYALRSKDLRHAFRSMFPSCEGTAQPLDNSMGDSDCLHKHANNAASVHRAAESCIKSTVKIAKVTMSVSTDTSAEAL

[3] = Aqueous solubility of the compound; format: physicochemical; conditions: buffer
Outline: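 Shake-flask method. 10 mM DMSO stock added to 0.05 M phosphate buffered saline pH 7.4, 2% DMSO final. Vortexed at 1500 rpm for 24 h at 21 °C, then vacuum-filtered. Filtrate assayed by HPLC with UV at 230 nm against a calibration from a 50 µM DMSO solution. Duplicate determinations, averaged.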

[4] = AUC (0 to 7.5 hrs) in Wistar rat at 5 mg/kg, po; format: ADME, organism-based; set-up: time < 7.5 hr, dose 5 mg/kg, route oral; conditions: plasma
Outline: (§2)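 Male Wistar rats dosed 5 mpk po in 0.5% gelatin in 5% mannitol (aq), or 1 mpk iv in 20% N,N-dimethylacetamide in saline. AUC po taken over 0–7.5 h; clearance and half-life from iv dosing; oral bioavailability and Vss from po/iv pharmacokinetic parameters.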

[5] = Oral bioavailability in Wistar rat at 5 mg/kg; format: ADME, organism-based; conditions: in vivo; outline: as §2
[6] = Clearance in Wistar rat at 1 mg/kg, iv; format: ADME, organism-based; set-up: dose 1 mg/kg, route intravenous; conditions: in vivo; outline: as §2
[7] = Volume of distribution at steady state in Wistar rat at 5 mg/kg, po and 1 mg/kg, iv; format: ADME, organism-based; conditions: in vivo, read-out: Vdss; outline: as §2
[8] = Half life in Wistar rat at 1 mg/kg, iv; format: ADME, organism-based; set-up: dose 1 mg/kg, route intravenous; conditions: in vivo; outline: as §2
Mus musculus [9] = experiment: Inhibition of WIN-55212-2-induced hypothermia in sc dosed mouse assessed as change in rectal temperature administered 15 mins before WIN-55212-2 challenge measured after 60 mins; conditions: 1 h
Mus musculus [10] = experiment: Inhibition of WIN-55212-2-induced hypothermia in mouse assessed as change in rectal temperature at 30 umol/kg sc administered 15 mins before WIN-55212-2 challenge measured after 60 mins; set-up: scale not given: the % may be the effect or the level left
Mus musculus [11] = experiment: Inhibition of WIN-55212-2-induced hypothermia in mouse assessed as change in rectal temperature at 100 umol/kg sc administered 15 mins before WIN-55212-2 challenge measured after 60 mins; set-up: scale not given: the % may be the effect or the level left
Mus musculus [12] = experiment: Inhibition of WIN-55212-2-induced hypothermia in mouse assessed as change in rectal temperature at 1 umol/kg sc administered 15 mins before WIN-55212-2 challenge measured after 60 mins; set-up: scale not given: the % may be the effect or the level left
Mus musculus [13] = experiment: Inhibition of WIN-55212-2-induced hypothermia in mouse assessed as change in rectal temperature at 3 umol/kg sc administered 15 mins before WIN-55212-2 challenge measured after 60 mins; set-up: scale not given: the % may be the effect or the level left
Mus musculus [14] = experiment: Inhibition of WIN-55212-2-induced hypothermia in mouse assessed as change in rectal temperature at 10 umol/kg sc administered 15 mins before WIN-55212-2 challenge measured after 60 mins; set-up: scale not given: the % may be the effect or the level left
Mus musculus [15] = experiment: Inhibition of WIN-55212-2-induced hypothermia in mouse assessed as change in rectal temperature at 0.1 umol/kg sc administered 15 mins before WIN-55212-2 challenge measured after 60 mins; set-up: scale not given: the % may be the effect or the level left
Mus musculus [16] = experiment: Inhibition of WIN-55212-2-induced hypothermia in mouse assessed as change in rectal temperature at 0.3 umol/kg sc administered 15 mins before WIN-55212-2 challenge measured after 60 mins; set-up: scale not given: the % may be the effect or the level left
Mus musculus [17] = experiment: Inhibition of WIN-55212-2-induced hypothermia in mouse assessed as change in rectal temperature at 0.01 umol/kg sc administered 15 mins before WIN-55212-2 challenge measured after 60 mins; set-up: scale not given: the % may be the effect or the level left

Row | Structure (SMILES) | remaining at 0.5 h [1] | remaining at 0.5 h [2] | IC50 (Cannabinoid receptor 1) | solubility [3] | other results
1 | COc1ccccc1-c1cccc(Cn2cnc3ccc(C(=O)NCc4cccc(F)c4)cc32)c1 | 2% | 0% | 104 nM | – | –
2 | COc1cc(F)ccc1-c1cccc(Cn2cnc3ccc(NC(=O)C(C)(C)C)cc32)n1 | 14% | 1% | 73 nM | – | –
3 | COc1cc(F)ccc1-c1cccc(Cn2ccc3ccc(NC(=O)C(C)(C)C)cc32)c1 | 51% | 58% | 58 nM | < 1 µg/mL | –
4 | Cn1cc(Cc2cccc(-c3cccc4c3OCO4)c2)c2cc(NC(=O)C(C)(C)C)ccc21 | 52% | 29% | 37 nM | < 1 µg/mL | –
5 | COc1cc(F)ccc1-c1cccc(Cc2cn(C)c3ccc(NC(=O)C(C)(C)C)cc23)c1 | 70% | 72% | 45 nM | < 1 µg/mL | –
6 | COc1cc(F)ccc1-c1cccc(Cn2ccc3ccc(NC(=O)C(C)(C)CO)cc32)n1 | 45% | 54% | 45 nM | 11.7 µg/mL (≈ 26.1 µM) | –
7 | Cn1cc(Cc2cccc(-c3cccc4c3OCO4)n2)c2cc(NC(=O)C(C)(C)CO)ccc21 | 56% | 16% | 7 nM | < 1 µg/mL | –
8 | COc1cc(F)ccc1-c1cccc(Cc2cn(C)c3ccc(NC(=O)C(C)(C)CO)cc23)n1 | 47% | 5% | 27 nM | 2 µg/mL (≈ 4.33 µM) | –
9 | Cn1cc(Cc2cccc(-c3cccc4c3OCO4)n2)c2cc(NC(=O)CC(C)(C)O)ccc21 | 56% | 36% | 5 nM | 14.9 µg/mL (≈ 32.6 µM) | AUC(0-t) at 7.5 h [4]: 1290 ng·h/mL; bioavailability [5]: 37%; clearance [6]: 19 mL/min/kg; Vd [7]: 1.2 L/kg; half-life [8]: 1 h; ED50 (Mus musculus [9]): 30 µmol/kg; Activity (Mus musculus [10]): 46.8%; Activity (Mus musculus [11]): 92.5%
10 | COc1cc(F)ccc1-c1cccc(Cc2cn(C)c3ccc(NC(=O)CC(C)(C)O)cc23)n1 | 41% | 14% | 19 nM | 10.6 µg/mL (≈ 23 µM) | –
11 | Cc1c(C(=O)NN2CCCCC2)nn(-c2ccc(Cl)cc2Cl)c1-c1ccc(Cl)cc1 [RIMONABANT] | – | – | – | – | ED50 (Mus musculus [9]): 0.8 µmol/kg; Activity (Mus musculus [12]): 60.2%; Activity (Mus musculus [13]): 116.7%; Activity (Mus musculus [14]): 113.4%; Activity (Mus musculus [10]): 100.4%; Activity (Mus musculus [15]): 13.8%; Activity (Mus musculus [16]): 14.7%; Activity (Mus musculus [17]): -0.2%

Continued by falling IC50 (Cannabinoid receptor 1), values first:

Row | remaining at 0.5 h [1] | remaining at 0.5 h [2] | IC50 (Cannabinoid receptor 1) | solubility [3] | Structure (SMILES) | other results
12 | – | – | 269 nM | – | COc1cc(F)ccc1-c1cccc(Cn2cnc3ccc(NC(=O)C(C)(C)C)cc32)c1 | –
13 | 35% | 2% | 64 nM | – | CC(C)(C)C(=O)Nc1ccc2ncn(Cc3cccc(-c4cccc5c4OCO5)c3)c2c1 | –
14 | 72% | 65% | 51 nM | < 1 µg/mL | CC(C)(C)C(=O)Nc1ccc2ccn(Cc3cccc(-c4cccc5c4OCO5)c3)c2c1 | –
15 | 35% | 44% | 23 nM | 17.9 µg/mL (≈ 40 µM) | COc1cc(F)ccc1-c1cccc(Cn2ccc3ccc(NC(=O)CC(C)(C)O)cc32)n1 | –
16 | 28% | 17% | 21 nM | – | CC(C)(C)C(=O)Nc1ccc2ncn(Cc3cccc(-c4cccc5c4OCO5)n3)c2c1 | –
17 | 62% | 52% | 7 nM | 3.2 µg/mL (≈ 7.22 µM) | CC(C)(CO)C(=O)Nc1ccc2ccn(Cc3cccc(-c4cccc5c4OCO5)n3)c2c1 | –
18 | 51% | 53% | 3 nM | < 1 µg/mL | CC(C)(O)CC(=O)Nc1ccc2ccn(Cc3cccc(-c4cccc5c4OCO5)n3)c2c1 | –
